According to ChEMBL document CHEMBL4049434, “Radiolabeled Dibenzodiazepinone-Type Antagonists Give Evidence of Dualsteric Binding at the M2 Muscarinic Acetylcholine Receptor” (J Med Chem, 2017):
pIC50, pKi: −log10 of the molar value. Activity calls are given as the source filed them. The rule behind the calls is not given here.

Legend:
[1] = molecular target: T1, Muscarinic acetylcholine receptor M2 (Homo sapiens) (UniProt P08172); assay: Agonist activity at human muscarinic acetylcholine receptor M2 expressed in HEK293 cells coexpressing HA tagged Galpha-protein qi5 assessed as induction of IP1 accumulation measured after 1 hr by HTRF assay; format: functional, cell-based
T1 sequence (whole entry): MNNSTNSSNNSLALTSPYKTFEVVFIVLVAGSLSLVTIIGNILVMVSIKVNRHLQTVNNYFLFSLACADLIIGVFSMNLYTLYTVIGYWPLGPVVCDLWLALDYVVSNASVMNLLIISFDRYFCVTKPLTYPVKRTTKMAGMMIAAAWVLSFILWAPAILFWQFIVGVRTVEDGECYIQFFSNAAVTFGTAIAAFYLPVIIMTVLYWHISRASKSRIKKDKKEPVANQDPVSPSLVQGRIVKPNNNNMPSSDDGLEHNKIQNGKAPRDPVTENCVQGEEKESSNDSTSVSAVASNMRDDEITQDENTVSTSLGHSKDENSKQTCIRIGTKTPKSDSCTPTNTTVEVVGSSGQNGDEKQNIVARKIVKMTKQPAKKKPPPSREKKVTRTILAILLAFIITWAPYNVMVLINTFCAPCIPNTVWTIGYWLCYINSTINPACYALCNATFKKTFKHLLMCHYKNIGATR
Summary of the method: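 HEK-293 transiently cotransfected with human M2R and Gαqi5-HA, seeded 24 h before assay (10000 cells/well). Compounds in stimulation buffer (1 pM–100 μM final) 1 h at 37 °C; IP1 read by HTRF (620/670 nm, excitation 330 nm) after 60 min with detection reagents at rt. Duplicate, three experiments, carbachol as reference.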

[2] = molecular target: T1, Muscarinic acetylcholine receptor M2 (Homo sapiens); assay: Binding affinity to human muscarinic acetylcholine receptor M2 expressed in CHOK9 cells assessed as dissociation rate constant after 105 mins by liquid scintillation counting assay; format: cell-based; settings: tested as the 3H-labelled form
[3] = molecular target: T1, Muscarinic acetylcholine receptor M2 (Homo sapiens); assay: (§1) Competitive antagonist activity at human muscarinic acetylcholine receptor M2 expressed in HEK293 cells coexpressing HA tagged Galpha-protein qi5 assessed as inhibition of 10 uM carbachol-induced IP1 accumulation preincubated for 30 mins followed by carbachol addition measured after 1 hr by HTRF assay; format: functional, cell-based
Summary of the method: (§2)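 HEK-293 transiently cotransfected with human M2R and Gαqi5-HA. Cells preincubated 30 min with antagonist, then carbachol added (final 0.1, 0.3, 1 or 10 μM), 1 h at 37 °C. IP1 detected by HTRF (620/670 nm emission, 330 nm excitation). At least four independent experiments, each in duplicate.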

[4] = molecular target: T2, Muscarinic acetylcholine receptor M2 (Homo sapiens, UniProt P08172); assay: as §1; format: functional, cell-based; summary of the method: as §2
T2 sequence (P08172 whole entry): T1 sequence (whole entry)

[5] = molecular target: T1, Muscarinic acetylcholine receptor M2 (Homo sapiens); assay: as §1, with “1” for “10”; format: functional, cell-based; summary of the method: as §2
[6] = molecular target: T2, Muscarinic acetylcholine receptor M2; assay: as §1, with “1” for “10”; format: functional, cell-based; summary of the method: as §2
[7] = molecular target: T2, Muscarinic acetylcholine receptor M2; assay: Displacement of [3H]NMS from human muscarinic acetylcholine receptor M2 expressed in CHOK9 cells after 3 hrs by liquid scintillation counting assay; format: cell-based; settings: read-out: pKi (converted)
[8] = molecular target: T3, Muscarinic acetylcholine receptor M1 (Homo sapiens, UniProt P11229); assay: Displacement of [3H]NMS from human muscarinic acetylcholine receptor M1 expressed in CHOK9 cells after 3 hrs by liquid scintillation counting assay; format: cell-based
T3 sequence (P11229 whole entry): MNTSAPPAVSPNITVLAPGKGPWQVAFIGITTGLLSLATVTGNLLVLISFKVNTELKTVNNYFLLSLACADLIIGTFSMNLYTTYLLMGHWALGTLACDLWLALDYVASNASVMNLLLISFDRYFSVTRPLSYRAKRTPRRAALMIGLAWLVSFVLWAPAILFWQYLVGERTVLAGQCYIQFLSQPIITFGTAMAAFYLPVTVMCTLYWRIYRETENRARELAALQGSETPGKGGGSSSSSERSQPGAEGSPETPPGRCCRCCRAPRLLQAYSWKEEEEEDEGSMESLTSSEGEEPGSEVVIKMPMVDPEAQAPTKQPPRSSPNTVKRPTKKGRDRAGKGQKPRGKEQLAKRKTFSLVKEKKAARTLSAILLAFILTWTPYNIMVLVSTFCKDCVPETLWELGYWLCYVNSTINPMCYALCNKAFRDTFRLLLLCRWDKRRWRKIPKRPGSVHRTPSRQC

[9] = molecular target: T1, Muscarinic acetylcholine receptor M2 (Homo sapiens); assay: Binding affinity to human muscarinic acetylcholine receptor M2 expressed in CHOK9 cells assessed as association rate constant incubated up to 140 mins by liquid scintillation counting assay; format: cell-based; settings: tested as the 3H-labelled form
[10] = molecular target: T1, Muscarinic acetylcholine receptor M2 (Homo sapiens); assay: Binding affinity to human muscarinic acetylcholine receptor M2 expressed in live adherent CHOK9 cells after 2 hrs by liquid scintillation counting assay; format: cell-based; settings: tested as the 3H-labelled form
Summary of the method: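 Live adherent CHO-hM2 cells in L15 medium with 1% BSA, 23 ± 1 °C, 2 h incubation. Competition at 2 nM radioligand; additional 4, 8, 15 and 30 nM in W84 experiments. […] Saturation data fitted one-site; competition by four-parameter logistic fits; at least three experiments in triplicate.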

- Activity [1]: inactive
- K [2]: 0.011 min⁻¹
- inhibition [3]: Dose-dependent effect
- pIC50 [4]: 6.58
- inhibition [5]: Dose-dependent effect
- pIC50 [6]: 6.76
- Ki [7]: 0.407 nM
- pKi [8]: 8.82
- K [9]: 933000 M⁻¹ s⁻¹
- Bmax (disintegrations/minute) [10]: 1200
SMILES: CCC(=O)NCc1cc(C(=O)NCCNC(=O)CCc2cn(CCCCC3CCN(CC(=O)N4c5ccccc5NC(=O)c5ccccc54)CC3)cn2)cc(C(=O)NCCNC(=O)CCc2cn(CCCCC3CCN(CC(=O)N4c5ccccc5NC(=O)c5ccccc54)CC3)cn2)c1.O=C(O)C(F)(F)F.O=C(O)C(F)(F)F.O=C(O)C(F)(F)F.O=C(O)C(F)(F)F
